Experimental data pooled from the literature.
Lines come from different studies, so protocols differ.

| SMILES | target or system | assay | test system | conditions | quantity | value |
| --- | --- | --- | --- | --- | --- | --- |
| COc1ccc(NC(=O)NCc2cn(Cc3ccc(Cl)cc3)nn2)cc1 | L02 | cell growth or viability, CCK-8 |  | 50 µM, 72 h | viability | 121% |
| O=C(COc1ccc(Cl)cc1)NC12CC(c3nnc([C@H]4C[C@@H](OC(F)(F)F)C4)o3)(C1)C2 |  |  | human, plasma | oral, 100 mg, single dose, fasted, healthy volunteers | Cmax | 1180 nM |
| COc1ccc(-c2c(Nc3ccccn3)[nH]c3c(C4=CCCCC4)c(-c4ccccc4)nn3c2=O)cc1 |  |  | human, plasma | oral, 200 mg twice daily, multiple doses, patients | Cmax | 13600 ng/mL |
| O=C(Nc1ccc(-c2cn(Cc3ccc(Cl)cc3)nn2)cc1)Nc1ccccc1Br | L02 | cell growth or viability, CCK-8 |  | 50 µM, 72 h | viability | 113% |
| CC(C)n1c(C2CCNCC2)nc2c([N+](=O)[O-])c(Br)c(Br)cc21 |  |  | human, plasma | oral, 100 mg, patients | Cmax | 73.2 ng/mL |
| O=C(Nc1ccc(-c2cn(Cc3ccc(Br)cc3)nn2)cc1)Nc1ccccc1Br | L02 | cell growth or viability, CCK-8 |  | 50 µM, 72 h | viability | 104% |
| COc1ccc2c(c1)CN(C(=O)CCN1CCC(Cc3ccccc3)CC1)CC[S@@+]2[O-] |  |  | male human, plasma | intravenous, 0.4 mg/kg, healthy volunteers | Cmax | 1080 ng/mL |
| O=C(Nc1ccc(Cl)cc1)Nc1cccc(-c2cn(Cc3cccc(Cl)c3)nn2)c1 | L02 | cell growth or viability, CCK-8 |  | 50 µM, 72 h | viability | 71.8% |
| COc1ccc(NC(=O)Nc2cccc(-c3cn(Cc4cccc(Cl)c4)nn3)c2)cc1 | L02 | cell growth or viability, CCK-8 |  | 50 µM, 72 h | viability | 123% |
| CNC(C)(C)COCC(=O)N1CCC[C@H](C(=O)NCc2nc(-c3ccc(C(F)(F)F)cc3)cs2)C1 |  |  | Caco-2 |  | efflux ratio | 180 |
| O=C(Nc1ccc(Cl)cc1)Nc1ccc(-c2cn(Cc3cccc(Cl)c3)nn2)cc1 | L02 | cell growth or viability, CCK-8 |  | 50 µM, 72 h | viability | 92.6% |
| Cc1ccccc1Cn1cc(-c2cccc(NC(=O)Nc3ccc(F)cc3)c2)nn1 | L02 | cell growth or viability, CCK-8 |  | 50 µM, 72 h | viability | 103% |
